Data taken from ChEMBL document CHEMBL5724801, “EUbOPEN Chemogenomics Library - Multiplex” (2024).
Where “and” joins values, the source holds several entries; their conditions need not be identical. Equal values may be shown once.

tested on: U2OS; assay: Multiplex assay against U2OS; assay type: toxicity, cell-based; details: human, 12 h, 1 µM, compound concentration 1 uM
How it was run: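 Phenotypes for tubulin, mitochondrial mass and membrane permeability are expressed as per cents of healthy-nucleus cells. Cells were stained live at seeding with Hoechst33342, BioTracker Green Microtubule Cytoskeleton Dye, MitoTracker Red and Annexin V Alexa Fluor 680, then imaged after compound addition on a CQ1 microscope at 37°C and 5% CO2. Machine-learning gating in CellPathfinder separated Hoechst high-intensity objects from normal cells, divided normal cells by nuclear state (healthy, pyknosed, fragmented) and divided pyknosed cells into mitotic or apoptotic.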

| Compound | Population Apoptotic (%) | Population Fragmented Nuclei (%) | Population Healthy Nuclei (%) | Population Hoechst High Intensity Objects (%) | Population Membrane Permeable-Phenotype (%) | Population Mitochondria Different-Phenotype (%) | Population Mitotic Cells (%) | Population Normal (%) | Population Pyknosed Nuclei (%) | Population Tubulin-Different-Phenotype (%) |
| --- | --- | --- | --- | --- | --- | --- | --- | --- | --- | --- |
| CCCOc1ccc2[nH]cc(C3=CCNCC3)c2n1.Cl | 80% and 87% | 31% and 13% | 58% and 78% | 2% and 1% | 2% and 11% | 1% and 7% | 19% and 12% | 97% and 98% | 9% and 8% | 1% and 5% |
| CCNC1(C(N)=O)CCN(c2ncnc3c2nc(-c2ccccc2Cl)n3-c2ccc(Cl)cc2)CC1 [OTENABANT] | 77% and 85% | 30% and 17% | 60% and 74% | 3% and 2% | 13% and 11% | – | 22% and 14% | 96% and 97% | 9% and 7% | 4% and 10% |

same assay, conditions: human, 12 h, 1 µM, compound concentration 1 uM

| Compound | Total Cell Count |
| --- | --- |
| CCCOc1ccc2[nH]cc(C3=CCNCC3)c2n1.Cl | 218 and 98 |
| CCNC1(C(N)=O)CCN(c2ncnc3c2nc(-c2ccccc2Cl)n3-c2ccc(Cl)cc2)CC1 [OTENABANT] | 254 and 93 |

same assay, conditions: human, 12 h, 10 µM, compound concentration 10 uM

| Compound | Population Apoptotic (%) | Population Fragmented Nuclei (%) | Population Healthy Nuclei (%) | Population Hoechst High Intensity Objects (%) | Population Membrane Permeable-Phenotype (%) | Population Mitochondria Different-Phenotype (%) | Population Normal (%) | Population Pyknosed Nuclei (%) | Population Tubulin-Different-Phenotype (%) | Total Cell Count |
| --- | --- | --- | --- | --- | --- | --- | --- | --- | --- | --- |
| CCCOc1ccc2[nH]cc(C3=CCNCC3)c2n1.Cl | 86% and 60% | 24% and 17% | 66% and 74% | 4% and 0% | 6% and 12% | 5% | 96% and 100% | 8% and 7% | 3% and 6% | 275 and 134 |
| CCNC1(C(N)=O)CCN(c2ncnc3c2nc(-c2ccccc2Cl)n3-c2ccc(Cl)cc2)CC1 [OTENABANT] | 58% and 70% | 31% and 21% | 48% and 60% | 6% and 0% | 81% and 65% | 63% and 73% | 93% and 99% | 19% and 18% | 89% and 76% | 211 and 112 |

same assay, conditions: human, 12 h, 10 µM, compound concentration 10 uM

| Compound | Population Mitotic Cells (%) |
| --- | --- |
| CCNC1(C(N)=O)CCN(c2ncnc3c2nc(-c2ccccc2Cl)n3-c2ccc(Cl)cc2)CC1 [OTENABANT] | 41% and 30% |

same assay, conditions: human, 24 h, 1 µM, compound concentration 1 uM

| Compound | Population Apoptotic (%) | Population Fragmented Nuclei (%) | Population Healthy Nuclei (%) | Population Hoechst High Intensity Objects (%) | Population Membrane Permeable-Phenotype (%) | Population Mitochondria Different-Phenotype (%) | Population Normal (%) | Population Pyknosed Nuclei (%) | Population Tubulin-Different-Phenotype (%) | Total Cell Count |
| --- | --- | --- | --- | --- | --- | --- | --- | --- | --- | --- |
| CCCOc1ccc2[nH]cc(C3=CCNCC3)c2n1.Cl | 70% and 90% | 27% and 18% | 61% and 73% | 1% and 2% | 6% and 3% | 1% and 3% | 98% and 97% | 10% and 8% | 3% and 2% | 252 and 138 |
| CCNC1(C(N)=O)CCN(c2ncnc3c2nc(-c2ccccc2Cl)n3-c2ccc(Cl)cc2)CC1 [OTENABANT] | 79% and 80% | 26% and 24% | 61% and 62% | 3% and 4% | 11% and 15% | 5% and 15% | 96% and 95% | 11% and 13% | 7% and 5% | 308 and 120 |

same assay, conditions: human, 24 h, 1 µM, compound concentration 1 uM

| Compound | Population Mitotic Cells (%) |
| --- | --- |
| CCNC1(C(N)=O)CCN(c2ncnc3c2nc(-c2ccccc2Cl)n3-c2ccc(Cl)cc2)CC1 [OTENABANT] | 20 |

same assay, conditions: human, 24 h, 10 µM, compound concentration 10 uM

| Compound | Population Apoptotic (%) | Population Fragmented Nuclei (%) | Population Healthy Nuclei (%) | Population Hoechst High Intensity Objects (%) | Population Membrane Permeable-Phenotype (%) | Population Mitochondria Different-Phenotype (%) | Population Normal (%) | Population Pyknosed Nuclei (%) | Population Tubulin-Different-Phenotype (%) | Total Cell Count |
| --- | --- | --- | --- | --- | --- | --- | --- | --- | --- | --- |
| CCCOc1ccc2[nH]cc(C3=CCNCC3)c2n1.Cl | 92% and 72% | 25% and 14% | 66% and 78% | 3% and 0% | 5% and 11% | 3% and 2% | 96% and 99% | 8% and 6% | 3% and 4% | 323 and 162 |
| CCNC1(C(N)=O)CCN(c2ncnc3c2nc(-c2ccccc2Cl)n3-c2ccc(Cl)cc2)CC1 [OTENABANT] | 69% and 80% | 29% and 28% | 49% and 53% | 3% | 55% and 47% | 75% and 72% | 96% | 20% and 18% | 78% and 62% | 218 and 137 |

same assay, conditions: human, 24 h, 10 µM, compound concentration 10 uM

| Compound | Population Mitotic Cells (%) |
| --- | --- |
| CCNC1(C(N)=O)CCN(c2ncnc3c2nc(-c2ccccc2Cl)n3-c2ccc(Cl)cc2)CC1 [OTENABANT] | 30% and 20% |

same assay, conditions: human, 48 h, 1 µM, compound concentration 1 uM

| Compound | Population Apoptotic (%) | Population Fragmented Nuclei (%) | Population Healthy Nuclei (%) | Population Hoechst High Intensity Objects (%) | Population Membrane Permeable-Phenotype (%) | Population Mitochondria Different-Phenotype (%) | Population Normal (%) | Population Pyknosed Nuclei (%) | Population Tubulin-Different-Phenotype (%) | Total Cell Count |
| --- | --- | --- | --- | --- | --- | --- | --- | --- | --- | --- |
| CCCOc1ccc2[nH]cc(C3=CCNCC3)c2n1.Cl | 91% and 75% | 19% | 69% and 74% | 2% | 5% and 9% | 3% | 97% | 10% and 6% | 1% and 3% | 350 and 183 |
| CCNC1(C(N)=O)CCN(c2ncnc3c2nc(-c2ccccc2Cl)n3-c2ccc(Cl)cc2)CC1 [OTENABANT] | 86% and 52% | 24% and 16% | 64% and 69% | 1% and 4% | 7% and 13% | 4% and 10% | 98% and 95% | 10% and 14% | 3% and 9% | – |

same assay, conditions: human, 48 h, 10 µM, compound concentration 10 uM

| Compound | Population Apoptotic (%) | Population Fragmented Nuclei (%) | Population Healthy Nuclei (%) | Population Hoechst High Intensity Objects (%) | Population Membrane Permeable-Phenotype (%) | Population Mitochondria Different-Phenotype (%) | Population Mitotic Cells (%) | Population Normal (%) | Population Pyknosed Nuclei (%) | Population Tubulin-Different-Phenotype (%) |
| --- | --- | --- | --- | --- | --- | --- | --- | --- | --- | --- |
| CCCOc1ccc2[nH]cc(C3=CCNCC3)c2n1.Cl | 100% and 94% | 18% and 13% | 75% and 78% | 4% and 0% | 5% and 6% | 2% and 3% | 0% and 5% | 95% and 99% | 6% and 7% | 3% |
| CCNC1(C(N)=O)CCN(c2ncnc3c2nc(-c2ccccc2Cl)n3-c2ccc(Cl)cc2)CC1 [OTENABANT] | 86% and 80% | 32% and 29% | 43% and 45% | 7% and 10% | 49% and 43% | 55% and 66% | 13% and 20% | 92% and 89% | 23% and 24% | 51% and 49% |

same assay, conditions: human, 48 h, 10 µM, compound concentration 10 uM

| Compound | Total Cell Count |
| --- | --- |
| CCCOc1ccc2[nH]cc(C3=CCNCC3)c2n1.Cl | 423 and 243 |
| CCNC1(C(N)=O)CCN(c2ncnc3c2nc(-c2ccccc2Cl)n3-c2ccc(Cl)cc2)CC1 [OTENABANT] | 269 and 138 |
